# ChEMBL document CHEMBL2157922, “Synthesis and antifungal activity of diverse C-2 pyridinyl and pyridinylvinyl substituted quinolines” (2012)
# Experiments:
# Assay type in all cases: functional
# [1] = tested on: Pichia kudriavzevii; assay: Antifungal activity against Candida krusei CCC 117 after 48 hrs by broth microdilution technique; settings: CCC 117, 48 h
# [2] = tested on: Nakaseomyces glabratus; assay: Antifungal activity against Candida glabrata CCC 115 after 48 hrs by broth microdilution technique; settings: CCC 115, 48 h
# [3] = tested on: Candida tropicalis; assay: Antifungal activity against Candida tropicalis CCC 131 after 48 hrs by broth microdilution technique; settings: CCC 131, 48 h
# [4] = tested on: Saccharomyces cerevisiae; assay: Antifungal activity against Saccharomyces cerevisiae ATCC 9763 after 48 hrs by broth microdilution technique; settings: ATCC 9763, 48 h
# In short: (§1)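 Yeasts were tested by CLSI broth microdilution in RPMI-1640 buffered to pH 7.0 with MOPS, with compound from 250 down to 0.98 in DMSO stocks. Trays were held at 30 °C in a moist, dark chamber. MIC100, the lowest concentration giving total visual inhibition against the growth control, was read by eye at 48 h.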
# [5] = tested on: Candida albicans; assay: Antifungal activity against Candida albicans CCC 128 after 48 hrs by broth microdilution technique; settings: CCC 128, 48 h
# [6] = tested on: Candida albicans; assay: Antifungal activity against Candida albicans ATCC 10231 after 48 hrs by broth microdilution technique; settings: ATCC 10231, 48 h; in short: as §1
# [7] = tested on: Nannizzia gypsea; assay: Antifungal activity against Microsporum gypseum CCC 115 after 48 hrs by broth microdilution technique; settings: CCC 115, 48 h
# In short: (§2)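 Moulds and dermatophytes were run by CLSI broth microdilution in MOPS-buffered RPMI-1640 at pH 7.0. Aspergillus was incubated at 30 °C and dermatophytes at 28–30 °C, in a moist, dark chamber. MIC100, the lowest concentration with no visible growth, was read visually at a time set by growth of the control fungus.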
# [8] = tested on: Candida albicans; assay: Antifungal activity against Candida albicans CCC 126 after 48 hrs by broth microdilution technique; settings: CCC 126, 48 h
# [9] = tested on: Cryptococcus neoformans; assay: Antifungal activity against Cryptococcus neoformans IM 983036 after 48 hrs by broth microdilution technique; settings: IM 983036, 48 h
# In short: (§3)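 C. neoformans was tested by 96-well RPMI-1640 microdilution, with DMSO-matched growth and sterility control wells. Plates were incubated 48 h at 30 °C in a moist, dark chamber and read at OD405. % inhibition = 100 − (CTW − SCW)/(GCW − SCW), in duplicate. For the clinical isolates, MIC80 and MIC50 are the lowest concentrations giving 80% and 50% inhibition.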
# [10] = tested on: Cryptococcus neoformans; assay: Antifungal activity against Cryptococcus neoformans IM 972724 after 48 hrs by broth microdilution technique; settings: IM 972724, 48 h; in short: as §3
# [11] = tested on: Trichophyton rubrum; assay: Antifungal activity against Trichophyton rubrum CCC 113 after 48 hrs by broth microdilution technique; settings: CCC 113, 48 h
# [12] = tested on: Cryptococcus neoformans; assay: Antifungal activity against Cryptococcus neoformans IM 972751 after 48 hrs by broth microdilution technique; settings: IM 972751, 48 h; in short: as §3
# [13] = tested on: Aspergillus niger; assay: Antifungal activity against Aspergillus niger ATCC 9029 after 48 hrs by broth microdilution technique; settings: ATCC 9029, 48 h; in short: as §2
# [14] = tested on: Candida albicans; assay: Antifungal activity against Candida albicans CCC 129 after 48 hrs by broth microdilution technique; settings: CCC 129, 48 h
# [15] = tested on: Candida albicans; assay: Antifungal activity against Candida albicans CCC 130 after 48 hrs by broth microdilution technique; settings: CCC 130, 48 h
# [16] = tested on: Candida albicans; assay: Antifungal activity against Candida albicans CCC 127 after 48 hrs by broth microdilution technique; settings: CCC 127, 48 h
# [17] = tested on: Cryptococcus neoformans; assay: Antifungal activity against Cryptococcus neoformans IM 00319 after 48 hrs by broth microdilution technique; settings: IM 00319, 48 h; in short: as §3
# [18] = tested on: Aspergillus flavus; assay: Antifungal activity against Aspergillus flavus ATCC 9170 after 48 hrs by broth microdilution technique; settings: ATCC 9170, 48 h; in short: as §2
# [19] = tested on: Candida albicans; assay: Antifungal activity against Candida albicans CCC 125 after 48 hrs by broth microdilution technique; settings: CCC 125, 48 h
# [20] = tested on: Cryptococcus neoformans; assay: Antifungal activity against Cryptococcus neoformans IM 042074 after 48 hrs by broth microdilution technique; settings: IM 042074, 48 h; in short: as §3
# [21] = tested on: Candida parapsilosis; assay: Antifungal activity against Candida parapsilosis CCC 124 after 48 hrs by broth microdilution technique; settings: Lodderomyces parapsilosis, CCC 124, 48 h
# [22] = tested on: Aspergillus fumigatus; assay: Antifungal activity against Aspergillus fumigatus ATCC 26934 after 48 hrs by broth microdilution technique; settings: ATCC 26934, 48 h; in short: as §2
# [23] = tested on: Cryptococcus neoformans; assay: Antifungal activity against Cryptococcus neoformans IM 983040 after 48 hrs by broth microdilution technique; settings: IM 983040, 48 h; in short: as §3
# [24] = tested on: Trichophyton mentagrophytes; assay: Antifungal activity against Trichophyton mentagrophytes ATCC 9972 after 48 hrs by broth microdilution technique; settings: ATCC 9972, 48 h; in short: as §2
# [25] = tested on: Cryptococcus neoformans; assay: Antifungal activity against Cryptococcus neoformans ATCC 32264 after 48 hrs by broth microdilution technique; settings: ATCC 32264, 48 h; in short: as §1
Structure (SMILES),MIC [4],MIC [6],MIC [7],MIC [11],MIC [13],MIC [18],MIC [22],MIC [24],MIC [25],further results
C[C@@H]1[C@H](O)[C@@H](C)/C=C/C=C/C=C/C=C/C=C/C=C/C=C/[C@H](O[C@@H]2O[C@H](C)[C@@H](O)[C@H](N)[C@@H]2O)C[C@@H]2O[C@](O)(C[C@@H](O)C[C@@H](O)[C@H](O)CC[C@@H](O)C[C@@H](O)CC(=O)O[C@H]1C)C[C@H](O)[C@H]2C(=O)O [AMPHOTERICIN B],0.49 µg/mL,0.98 µg/mL,0.12 µg/mL,0.06 µg/mL,0.49 µg/mL,0.49 µg/mL,0.49 µg/mL,0.06 µg/mL,0.25 µg/mL,MIC80 [1]: 0.39 µg/mL; MIC80 [2]: 0.39 µg/mL; MIC80 [3]: 0.5 µg/mL; MIC80 [5]: 1.56 µg/mL; MIC80 [6]: 1 µg/mL; MIC80 [8]: 1.56 µg/mL; MIC80 [9]: 0.13 µg/mL; MIC80 [10]: 0.06 µg/mL; MIC80 [12]: 0.25 µg/mL; MIC80 [14]: 0.78 µg/mL; MIC80 [15]: 0.5 µg/mL; MIC80 [16]: 0.78 µg/mL; MIC80 [17]: 0.25 µg/mL; MIC80 [19]: 0.78 µg/mL; MIC80 [20]: 0.25 µg/mL; MIC80 [21]: 0.78 µg/mL; MIC80 [23]: 0.13 µg/mL; MIC80 [25]: 0.25 µg/mL
CC(=O)N1CCN(c2ccc(OCC3COC(Cn4ccnc4)(c4ccc(Cl)cc4Cl)O3)cc2)CC1 (stereo not given) [KETOCONAZOLE],0.49 µg/mL,0.49 µg/mL,0.06 µg/mL,0.03 µg/mL,0.25 µg/mL,0.12 µg/mL,0.49 µg/mL,0.03 µg/mL,0.25 µg/mL,
CN(C/C=C/C#CC(C)(C)C)Cc1cccc2ccccc12 [TERBINAFINE],3.9 µg/mL,1.95 µg/mL,0.04 µg/mL,0.01 µg/mL,1.96 µg/mL,0.98 µg/mL,0.98 µg/mL,0.03 µg/mL,0.49 µg/mL,
